Test results as given in ChEMBL document CHEMBL4402598, “Design and Synthesis of Bitopic 2-Phenylcyclopropylmethylamine (PCPMA) Derivatives as Selective Dopamine D3 Receptor Ligands” (J Med Chem, 2020).

Tests used:
[1] = Ratio of drug level in ICR mouse brain to plasma at 5 mg/kg, iv measured after 0.5 hrs by LC-MS/MS analysis; format: ADME, organism-based; conditions: read-out: BPR
Method in brief: (§1)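 Male ICR mice (6-8 weeks, ~25 g) received compound in saline, 5 mg/kg iv or 10 mg/kg po. Brains collected at 0.5 and 2.0 h, saline-washed, weighed, homogenized in cold 50% methanol (1 g:3 mL). Plasma prepared from orbital blood. Samples held at -80 °C; LC-MS/MS quantitation. Brain/plasma ratio calculated from the two concentrations.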

[2] = Cmax in ICR mouse at 10 mg/kg, po by LC-MS/MS analysis; format: ADME, organism-based; design: dose 10 mg/kg, route oral; conditions: in vivo
Method in brief: (§2)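 Male ICR mice (6-8 weeks, ~25 g) dosed with compound dissolved in saline, 5 mg/kg iv or 10 mg/kg po, nine animals per group. Samples stored at -80 °C; drug quantified by LC-MS/MS.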

[3] = Half life in ICR mouse at 10 mg/kg, po by LC-MS/MS analysis; format: ADME, organism-based; conditions: in vivo; method in brief: as §2
D(4) dopamine receptor = target: T1, D(4) dopamine receptor (Homo sapiens, UniProt P21917); assay: Displacement of [3H]-N-methylspiperone from recombinant human D4 receptor stably expressed in HEK cell membranes measured after 90 mins by microbeta scintillation counting method
T1 sequence (P21917 whole entry): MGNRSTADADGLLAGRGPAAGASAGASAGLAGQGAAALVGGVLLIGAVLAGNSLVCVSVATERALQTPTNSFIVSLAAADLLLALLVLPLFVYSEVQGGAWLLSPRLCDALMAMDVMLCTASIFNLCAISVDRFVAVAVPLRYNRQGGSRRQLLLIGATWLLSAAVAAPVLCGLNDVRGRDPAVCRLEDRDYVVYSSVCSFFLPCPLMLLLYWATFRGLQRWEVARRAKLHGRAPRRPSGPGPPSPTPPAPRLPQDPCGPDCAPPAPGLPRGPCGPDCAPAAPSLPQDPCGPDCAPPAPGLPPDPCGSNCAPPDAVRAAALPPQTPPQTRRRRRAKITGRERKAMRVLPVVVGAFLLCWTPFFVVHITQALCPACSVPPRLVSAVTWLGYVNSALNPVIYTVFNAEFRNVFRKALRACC

D(1A) dopamine receptor = D(1A) dopamine receptor (Homo sapiens, UniProt P21728); assay: Displacement of [3H]-SCH23390 from recombinant human D1 receptor transiently expressed in HEKT cell membranes measured after 90 mins by microbeta scintillation counting method
D(2) dopamine receptor = D(2) dopamine receptor (Homo sapiens, UniProt P14416); assay: Displacement of [3H]-N-methylspiperone from recombinant human D2 receptor stably expressed in fibroblast cell membranes measured after 90 mins by microbeta scintillation counting method
[4] = Drug level in ICR mouse brain at 10 mg/kg, po measured after 2 hrs by LC-MS/MS analysis; format: ADME, organism-based; method in brief: as §1
[5] = Drug level in ICR mouse brain at 10 mg/kg, po measured after 0.5 hrs by LC-MS/MS analysis; format: ADME, organism-based; method in brief: as §1
[6] = target: 5-hydroxytryptamine receptor 2A (Homo sapiens, UniProt P28223); assay: Agonist activity at 5HT2A receptor (unknown origin) expressed in HEK293 cells co-expressing Gq assessed as induction of calcium mobilization measured at 1 sec interval for 60 secs by Fluo-4 calcium dye based FLIPR assay; format: cell-based; conditions: hek293, 1 min
[7] = Ratio of drug level in ICR mouse brain to plasma at 10 mg/kg, po measured after 2 hrs by LC-MS/MS analysis; format: ADME, organism-based; conditions: read-out: BPR; method in brief: as §1
[8] = MRT in ICR mouse at 5 mg/kg, iv by LC-MS/MS analysis; format: ADME, organism-based; conditions: in vivo; method in brief: as §2
[9] = Drug level in ICR mouse plasma at 10 mg/kg, po measured after 2 hrs by LC-MS/MS analysis; format: ADME, organism-based; method in brief: as §1
[10] = Drug level in ICR mouse brain at 5 mg/kg, iv measured after 0.5 hrs by LC-MS/MS analysis; format: ADME, organism-based; method in brief: as §1
[11] = target: T2, 5-hydroxytryptamine receptor 2C (Homo sapiens, UniProt P28335); assay: Displacement of [3H]-Mesulergine from recombinant human 5HT2C receptor expressed in HEKT cell membranes measured after 90 mins by microbeta scintillation counting method
T2 sequence (P28335 whole entry): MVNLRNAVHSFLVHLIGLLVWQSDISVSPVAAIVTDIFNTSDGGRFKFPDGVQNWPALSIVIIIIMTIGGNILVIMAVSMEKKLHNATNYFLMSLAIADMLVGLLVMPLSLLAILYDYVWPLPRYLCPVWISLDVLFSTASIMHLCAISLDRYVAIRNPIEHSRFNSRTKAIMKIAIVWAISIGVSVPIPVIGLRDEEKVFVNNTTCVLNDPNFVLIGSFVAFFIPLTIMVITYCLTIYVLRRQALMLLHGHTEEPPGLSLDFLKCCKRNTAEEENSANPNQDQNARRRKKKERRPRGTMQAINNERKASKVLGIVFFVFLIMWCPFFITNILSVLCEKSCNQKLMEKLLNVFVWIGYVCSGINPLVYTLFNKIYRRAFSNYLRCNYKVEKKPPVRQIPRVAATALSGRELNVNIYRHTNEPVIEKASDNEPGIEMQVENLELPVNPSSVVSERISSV

[12] = Drug level in ICR mouse brain at 5 mg/kg, iv measured after 2 hrs by LC-MS/MS analysis; format: ADME, organism-based; method in brief: as §1
[13] = Drug level in ICR mouse plasma at 10 mg/kg, po measured after 0.5 hrs by LC-MS/MS analysis; format: ADME, organism-based; method in brief: as §1
[14] = Drug level in ICR mouse plasma at 5 mg/kg, iv measured after 2 hrs by LC-MS/MS analysis; format: ADME, organism-based; method in brief: as §1
[15] = Half life in ICR mouse at 5 mg/kg, iv by LC-MS/MS analysis; format: ADME, organism-based; conditions: in vivo; method in brief: as §2
[16] = Tmax in ICR mouse at 10 mg/kg, po by LC-MS/MS analysis; format: ADME, organism-based; conditions: in vivo; method in brief: as §2
[17] = MRT in ICR mouse at 10 mg/kg, po by LC-MS/MS analysis; format: ADME, organism-based; conditions: in vivo; method in brief: as §2
[18] = target: 5-hydroxytryptamine receptor 2B (Homo sapiens, UniProt P41595); assay: Agonist activity at 5HT2B receptor (unknown origin) expressed in HEK293 cells co-expressing Gq assessed as induction of calcium mobilization measured at 1 sec interval for 60 secs by Fluo-4 calcium dye based FLIPR assay; format: cell-based; conditions: hek293, 1 min
[19] = Oral bioavailability in ICR mouse at 10 mg/kg by LC-MS/MS analysis; format: ADME, organism-based; conditions: in vivo; method in brief: as §2
[20] = AUC (0 to t) in ICR mouse at 5 mg/kg, iv by LC-MS/MS analysis; format: ADME, organism-based; conditions: in vivo; method in brief: as §2
[21] = target: T2, 5-hydroxytryptamine receptor 2C; assay: Antagonist activity at human 5HT2C receptor stably expressed in HEK293 cells co-expressing Gq assessed as inhibition of 5-HT-induced calcium mobilization preincubated for 15 mins followed by 5-HT addition and measured at 1 sec interval for 60 secs by Fluo-4 calcium dye based FLIPR assay; format: functional, cell-based
Method in brief: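 5-HT2C stably transfected HEK293 cells, loaded with Fluo-4 Direct (HBSS, 20 mM HEPES pH 7.4, 2.5 mM probenecid; 50 min 37 °C, 10 min room temperature). Test compound added, then 5-HT (final 1 nM) 15 min later.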

[22] = Ratio of drug level in ICR mouse brain to plasma at 5 mg/kg, iv measured after 2 hrs by LC-MS/MS analysis; format: ADME, organism-based; conditions: read-out: BPR; method in brief: as §1
[23] = Drug level in ICR mouse plasma at 5 mg/kg, iv measured after 0.5 hrs by LC-MS/MS analysis; format: ADME, organism-based; method in brief: as §1
D(1B) dopamine receptor = D(1B) dopamine receptor (Homo sapiens, UniProt P21918); assay: Displacement of [3H]-SCH23390 from recombinant human D5 receptor transiently expressed in HEKT cell membranes measured after 90 mins by microbeta scintillation counting method
[24] = Clearance in ICR mouse at 5 mg/kg, iv by LC-MS/MS analysis; format: ADME, organism-based; conditions: in vivo; method in brief: as §2
[25] = Ratio of drug level in ICR mouse brain to plasma at 10 mg/kg, po measured after 0.5 hrs by LC-MS/MS analysis; format: ADME, organism-based; conditions: read-out: BPR; method in brief: as §1
[26] = AUC (0 to t) in ICR mouse at 10 mg/kg, po by LC-MS/MS analysis; format: ADME, organism-based; conditions: in vivo; method in brief: as §2
[27] = Volume of distribution at steady state in ICR mouse at 5 mg/kg, iv by LC-MS/MS analysis; format: ADME, organism-based; conditions: in vivo, read-out: Vdss; method in brief: as §2

D(1A) dopamine receptor, sequence (P21728 whole entry): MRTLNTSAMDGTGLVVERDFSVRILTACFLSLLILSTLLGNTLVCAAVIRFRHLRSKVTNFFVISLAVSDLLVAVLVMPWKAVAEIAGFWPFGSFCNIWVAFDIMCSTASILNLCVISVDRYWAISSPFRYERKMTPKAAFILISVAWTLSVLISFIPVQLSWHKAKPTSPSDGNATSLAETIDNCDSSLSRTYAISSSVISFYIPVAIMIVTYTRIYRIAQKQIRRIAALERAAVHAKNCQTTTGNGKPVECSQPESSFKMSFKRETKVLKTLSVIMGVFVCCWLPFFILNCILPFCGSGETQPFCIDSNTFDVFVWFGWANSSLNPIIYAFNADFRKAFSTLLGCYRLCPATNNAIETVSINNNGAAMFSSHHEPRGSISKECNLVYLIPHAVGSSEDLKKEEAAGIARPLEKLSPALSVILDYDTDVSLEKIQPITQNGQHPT
5-hydroxytryptamine receptor 2A, sequence (P28223 whole entry): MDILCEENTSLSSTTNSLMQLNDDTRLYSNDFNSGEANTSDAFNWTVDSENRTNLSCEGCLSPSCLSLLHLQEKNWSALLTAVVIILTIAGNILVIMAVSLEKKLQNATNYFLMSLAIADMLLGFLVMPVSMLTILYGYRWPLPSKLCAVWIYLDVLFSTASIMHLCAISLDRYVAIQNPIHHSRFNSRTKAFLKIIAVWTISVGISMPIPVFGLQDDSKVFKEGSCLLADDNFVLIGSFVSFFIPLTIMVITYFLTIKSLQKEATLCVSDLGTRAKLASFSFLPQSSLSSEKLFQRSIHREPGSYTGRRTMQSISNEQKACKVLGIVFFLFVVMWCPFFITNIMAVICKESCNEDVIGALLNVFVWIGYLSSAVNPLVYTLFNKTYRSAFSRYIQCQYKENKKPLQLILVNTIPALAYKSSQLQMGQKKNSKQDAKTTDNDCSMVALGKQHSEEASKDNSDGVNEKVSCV
D(2) dopamine receptor, sequence (P14416 whole entry): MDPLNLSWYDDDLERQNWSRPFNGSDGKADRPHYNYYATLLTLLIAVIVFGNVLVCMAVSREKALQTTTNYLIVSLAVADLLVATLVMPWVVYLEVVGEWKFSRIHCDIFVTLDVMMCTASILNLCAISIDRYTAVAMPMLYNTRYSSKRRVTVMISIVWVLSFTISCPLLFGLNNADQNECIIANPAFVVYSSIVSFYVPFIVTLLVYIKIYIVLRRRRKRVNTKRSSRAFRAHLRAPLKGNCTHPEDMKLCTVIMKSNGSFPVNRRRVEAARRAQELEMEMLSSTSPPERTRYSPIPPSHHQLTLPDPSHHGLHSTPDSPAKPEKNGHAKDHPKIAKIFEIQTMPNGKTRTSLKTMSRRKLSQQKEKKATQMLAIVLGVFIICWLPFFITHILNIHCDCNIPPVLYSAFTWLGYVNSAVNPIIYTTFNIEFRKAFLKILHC
D(1B) dopamine receptor, sequence (P21918 whole entry): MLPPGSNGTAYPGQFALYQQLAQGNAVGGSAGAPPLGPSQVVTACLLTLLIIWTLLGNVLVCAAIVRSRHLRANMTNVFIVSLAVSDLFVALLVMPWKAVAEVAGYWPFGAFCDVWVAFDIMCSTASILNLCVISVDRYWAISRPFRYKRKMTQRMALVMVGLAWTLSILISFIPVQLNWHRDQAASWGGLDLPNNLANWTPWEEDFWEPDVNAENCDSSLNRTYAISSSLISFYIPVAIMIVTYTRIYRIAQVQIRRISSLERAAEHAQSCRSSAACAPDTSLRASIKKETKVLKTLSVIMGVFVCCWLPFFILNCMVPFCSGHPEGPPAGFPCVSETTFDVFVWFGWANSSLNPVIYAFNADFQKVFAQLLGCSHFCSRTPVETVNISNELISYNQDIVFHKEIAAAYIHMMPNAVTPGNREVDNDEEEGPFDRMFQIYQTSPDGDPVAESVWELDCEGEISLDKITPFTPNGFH
5-hydroxytryptamine receptor 2B, sequence (P41595 whole entry): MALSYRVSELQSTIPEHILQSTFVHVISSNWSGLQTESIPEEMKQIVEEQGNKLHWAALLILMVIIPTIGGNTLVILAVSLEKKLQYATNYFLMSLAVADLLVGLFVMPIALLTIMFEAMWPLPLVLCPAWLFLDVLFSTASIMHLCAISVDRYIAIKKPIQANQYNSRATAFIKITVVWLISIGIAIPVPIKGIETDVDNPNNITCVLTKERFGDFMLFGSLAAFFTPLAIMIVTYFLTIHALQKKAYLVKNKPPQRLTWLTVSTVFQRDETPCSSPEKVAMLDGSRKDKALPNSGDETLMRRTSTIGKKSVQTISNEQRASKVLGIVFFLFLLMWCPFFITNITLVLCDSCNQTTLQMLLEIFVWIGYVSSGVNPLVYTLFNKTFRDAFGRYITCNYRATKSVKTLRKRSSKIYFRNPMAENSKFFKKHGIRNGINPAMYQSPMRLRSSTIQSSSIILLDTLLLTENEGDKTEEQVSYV

Structure (SMILES) | Kp at 0.5 h [1] | Cmax [2] | half-life [3] | Ki (D(4) dopamine receptor) | Ki (D(1A) dopamine receptor) | Ki (D(2) dopamine receptor) | concentration at 2 h [4] | concentration at 0.5 h [5] | Activity [6] | Kp at 2 h [7] | MRT [8] | concentration at 2 h [9] | concentration at 0.5 h [10] | Ki [11] | concentration at 2 h [12] | concentration at 0.5 h [13] | concentration at 2 h [14] | Activity [18] | IC50 [21] | Ki (D(1B) dopamine receptor) | further results
CCCN(CCCCNC(=O)c1ccc(-c2ccccn2)cc1)C[C@@H]1C[C@H]1c1cc(F)ccc1OC.Cl | 1.19 | 43.2 ng/mL | 2.64 h | 575 nM | 4900 nM | 1350 nM | 6.57 ng/mL | 8.21 ng/mL | Active | 0.79 | 0.415 h | 8.4 ng/mL | 530 ng/mL | 1120 nM | 19.4 ng/mL | 16.8 ng/mL | 12.7 ng/mL | Not Active | 14500 nM | > 5000 nM | half-life [15]: 0.437 h; Tmax [16]: 0.25 h; MRT [17]: 3.72 h; bioavailability [19]: 3.8%; AUC(0-t) [20]: 660 ng·h/mL; Kp at 2 h [22]: 1.53; concentration at 0.5 h [23]: 446 ng/mL; clearance [24]: 126 mL/min/kg; Kp at 0.5 h [25]: 0.49; AUC(0-t) [26]: 49.5 ng·h/mL; Vd [27]: 3.13 L/kg
CCCN(CCCCNC(=O)c1ccc2ccccc2c1)C[C@@H]1C[C@H]1c1cccc(Cl)c1Cl.Cl | 12.7 | 37.3 ng/mL | 2.08 h | 813 nM | 1290 nM | 676 nM | 23.2 ng/mL | 23.2 ng/mL | Active | 1.61 | 2.58 h | 16.4 ng/mL | 3420 ng/mL | 427 nM | 913 ng/mL | 28.4 ng/mL | 82.6 ng/mL | Not Active | 16100 nM | > 5000 nM | half-life [15]: 1.51 h; Tmax [16]: 0.25 h; MRT [17]: 2.59 h; bioavailability [19]: 6.6%; AUC(0-t) [20]: 616 ng·h/mL; Kp at 2 h [22]: 11.1; concentration at 0.5 h [23]: 270 ng/mL; clearance [24]: 134 mL/min/kg; Kp at 0.5 h [25]: 0.82; AUC(0-t) [26]: 81.1 ng·h/mL; Vd [27]: 20.8 L/kg
CCCN(CCCCNC(=O)c1ccc(-c2ccccn2)cc1)C[C@@H]1C[C@H]1c1cccc(Cl)c1Cl.Cl | 1.92 | 118 ng/mL | 2.12 h | 676 nM | 1350 nM | – | 9.1 ng/mL | 26.7 ng/mL | Active | 0.207 | 0.808 h | 44.1 ng/mL | 980 ng/mL | 417 nM | 227 ng/mL | 118 ng/mL | 118 ng/mL | Not Active | 10100 nM | > 5000 nM | half-life [15]: 0.576 h; Tmax [16]: 0.5 h; MRT [17]: 2.77 h; bioavailability [19]: 13%; AUC(0-t) [20]: 976 ng·h/mL; Kp at 2 h [22]: 1.93; concentration at 0.5 h [23]: 511 ng/mL; clearance [24]: 84.8 mL/min/kg; Kp at 0.5 h [25]: 0.23; AUC(0-t) [26]: 254 ng·h/mL; Vd [27]: 4.11 L/kg
CCCN(CCCCNC(=O)c1ccc(-c2ccccn2)cc1)C[C@H]1C[C@@H]1c1cc(F)ccc1OC.Cl | – | – | – | 851 nM | 1070 nM | 1230 nM | – | – | Active | – | – | – | – | 50.1 nM | – | – | – | Not Active | 860 nM | > 5000 nM | –
